# Tb MetRS inh – blocks T. brucei methionyl-tRNA synthetase activity; purified T. brucei MetRS, ATP depletion, Kinase-Glo luminescence; inhibition, % at 11.9 µM; 360,000 tested, 0.4% active; AID 624268;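 active means inhibition above a per-plate cutoff of the control wells' mean inhibition plus 3 SD, cut at about 5.5% in these data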;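 further: 0% = DMSO wells median and 100% = median of wells with control inhibitor compound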
#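 Dosing: 11.9 µM compound single dose, 0.9% DMSO; Assay system: purified T. brucei MetRS enzyme; Measured by: Kinase-Glo luciferase luminescence reporting remaining unconsumed ATP; Schedule: 15 min plus 2 h at 25 °C.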
# UPR XBP1 act – activators of adaptive arm of unfolded protein response (XBP1); activation, % at 20 µM; AID 463104; 330,000 tested, 0.33% active; CHO-XBP1 luciferase reporter, IRE1-XBP1 UPR activation, luminescence; percent of tunicamycin response, DMSO as zero;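 active means versus positive control, 20 µM dose yields 30% or more activation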;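 further: 100% = tunicamycin at 10 µg/mL and 0% = DMSO only wells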
#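 Material: CHO cell line with stable XBP1 luciferase reporter; buffer or medium: F12 medium containing 10% fetal bovine serum; compound: single point, 20 µM final compound, 1% DMSO; incubation: 6 h treatment, 37 °C; measured by: glow luminescence from Steady-Glo reagent; evaluation: activation, % of tunicamycin; control set: tunicamycin high, DMSO low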
# CHOP inhibitor – CHOP inhibition in unfolded protein response. CHO-K1 CHOP-promoter luciferase, tunicamycin-induced, 15-18 h. inhibition, % at 10 µM. 220,000 tested, 3.8% active. AID 2732;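 active means compounds that reduced the stress-induced luciferase reporter signal by more than about 70% of percent inhibition, limit read from the data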;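 further: 0% = tunicamycin plus vehicle and 100% = wells without tunicamycin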
# V-ATPase pHluor – yeast V-ATPase proton transport regulation by pHLuorin | AID 504577 | S. cerevisiae, pHLuorin cytosolic pH fluorescence | 350,000 tested, 0.37% active | response, % at 10 µM; in the data active means response mostly above about 7.3%, no sharp cut-off; inactive means mostly below about 5.4%; further: actives read high
# UPR CHOP act – activators of apoptotic arm of unfolded protein response (CHOP); CHO-CHOP luciferase reporter, UPR activation, luminescence; percent of tunicamycin response over DMSO baseline; activation, % at 10 µM; 330,000 tested, 0.34% active; AID 449763;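 active means at 10 µM dose, activation of 40% or more, normalized to positive control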;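 further: 100% = tunicamycin at 10 µg/mL and 0% = DMSO alone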
#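 Evaluation: % reporter activation, DMSO baseline versus tunicamycin full activation; System: CHO-CHOP luciferase reporter cell line; Input: 500 cells/well; Incubation: 6 h compound treatment, 37 °C; Measured by: Steady-Glo luciferase luminescence; Dosing: one dose, 10 µM in 0.5% DMSO; Buffer or medium: F12 medium, 10% FBS; Benchmarks: positive tunicamycin 10 µg/mL, negative DMSO alone.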
# Tb MetRS conf – Trypanosoma brucei MetRS inhibition confirmed. T. brucei MetRS enzyme, luminescence (ATP depletion). AID 624412. shares compounds with Tb MetRS inh. inhibition, % at 11.9 µM. 1,400 tested, 93% active; in the data active means inhibition above about 7%
# Jurkat tox – kills Jurkat cells in T. brucei MetRS counterscreen; shares compounds with Tb MetRS inh; Jurkat cells viability, ATP luminescence; inhibition, % at 8.3 µM; 1,400 tested, 12% active; in the data active means inhibition above about 15%;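 further: 0% = vehicle and 100% = reference inhibitor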
# Tb MetRS inh FP – inhibits T. brucei methionyl tRNA synthetase in orthogonal FP test; shares compounds with Tb MetRS inh; purified T. brucei MetRS, fluorescence polarization; inhibition, % at 11.9 µM; 1,400 tested, 44% active; in the data active means inhibition above about 17%;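 further: 0% = vehicle wells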
# * = called active by the depositor; · = no result shown. Only a selection was taken, and hits are over-represented in it overall.
SMILES,Tb MetRS inh,UPR XBP1 act,CHOP inhibitor,V-ATPase pHluor,UPR CHOP act,Tb MetRS conf,Jurkat tox,Tb MetRS inh FP
O=c1c2cc(F)ccc2[nH]c(=S)n1Cc1ccc(F)cc1,0,-1,·,-4,2,·,·,·
O=C(NCc1nc2ccccc2[nH]1)C1=C[C@@H](c2ccccc2)C[C@@H](OCc2ccc(CO)cc2)O1,77*,0,26,2,1,104*,-4,84*
Cc1ccc(N2C(=O)c3ccccc3C2=O)cc1,-1,5,-9,-1,20,·,·,·
CCCn1c(=O)c(C(=O)NCC2CCCO2)c(O)c2ccccc21 (stereo not drawn),-1,4,-3,2,2,·,·,·
c1ccc2[nH]c(CCCCc3nc4ccccc4[nH]3)nc2c1,6.4*,-2,·,0,-2,16*,1,12
CN(C(=O)CSc1nc2ccc(Cl)cc2[nH]1)C1CCS(=O)(=O)C1 (stereo not drawn),11*,-2,·,-4,1,36*,4,24*
CC(C(=O)Nc1ccccc1C#N)N1C(=O)NC2(CCCCCC2)C1=O (stereo not drawn),-1,1,·,-1,1,·,·,·
Cc1sc2ncnc(NCC3CCCO3)c2c1C (stereo not drawn),0,3,27,3,-4,·,·,·
CCCCN(C)Cc1c(C)[nH]c2ccc(C)cc2c1=O,10*,0,9,2,-1,21*,-4,6
C=CCNC(=O)c1ccsc1N,-1,·,·,·,·,·,·,·
COc1ccc(CCNC(=O)CCCn2c(=S)[nH]c3ccsc3c2=O)cc1OC,0,·,·,-4,·,·,·,·
O=C(COC(=O)C12CC3CC(CC(C3)C1)C2)NCc1ccccc1,0,0,·,5,0,·,·,·
Clc1ccc(CCNc2ncnc3nc[nH]c23)cc1,11*,0,·,3,2,17*,27*,9
CCOC(=O)C(/C=C(\C#N)C(=O)OCC)=C(/N)N1CCN(c2ccc(OC)cc2)CC1,22*,4,45,0,-2,43*,3,13
COc1cc(C2C(C#N)=C(N)Oc3cc(C)n(CC4CCCO4)c(=O)c32)cc2c1OCO2 (stereo not drawn),78*,·,8,-5,·,4,1,1
O=C(Nc1c(-c2ccc3c(c2)OCO3)[nH][nH]c1=O)c1cccc(C(F)(F)F)c1,1,·,·,·,·,·,·,·
O=C(Nc1ccc(Cl)c(Cl)c1)Nc1cc(S(=O)(=O)N2CCOCC2)ccc1N1CCCC1,8.0*,-4,31,1,-2,16*,7,5
CN(C)C(CNc1ncnc2sccc12)c1ccccc1 (stereo not drawn),8.0*,2,17,0,2,1,-4,-1
Clc1ccc(OCCCCCN2CCCC2)c(Br)c1,6.2*,0,27,1,1,13*,13,4
Cn1nnnc1Sc1ccc([N+](=O)[O-])cc1Cl,0,-3,-4,-3,-2,·,·,·
C=CCNc1ncnc2c1ncn2[C@H]1CN(Cc2ccccc2)C[C@@H](COC(C)=O)O1,0,·,·,·,·,·,·,·
CC1(C)Cc2nc(NC3CCCCC3)c(C#N)cc2CO1,0,-2,29,-1,0,·,·,·
COc1ccc(CNC(=O)CCC(=O)Nc2ccc(Cl)cc2)cc1,7.1*,-3,·,0,-3,17*,-1,6
CC(C)C[C@H]1COc2cc(N3CC[C@H](O)C3)ccc2S(=O)(=O)N1,-1,·,·,·,·,·,·,·
N#Cc1nc(COc2ccc(Br)cc2)oc1NCCCn1ccnc1,30*,1,3,-1,2,53*,7,31*
SMILES,Tb MetRS inh,UPR XBP1 act,CHOP inhibitor,V-ATPase pHluor,UPR CHOP act,Tb MetRS conf,Jurkat tox,Tb MetRS inh FP
CS(=O)(=O)c1nc(S(=O)(=O)c2ccc(Cl)cc2)c(N2CCOCC2)s1,0,-2,·,4,2,·,·,·
Cc1ccc(S(=O)(=O)NC(Cc2ccccc2)C(=O)NN)cc1 (stereo not drawn),-1,-6,·,-1,-2,·,·,·
O=C(Nc1ccccc1)Nc1nnc(CSCc2ccccc2Cl)s1,12*,-2,90*,3,0,61*,-1,55*
Nc1ncnc2c1ncn2[C@@H]1O[C@H](C(=O)Nc2ccc(Oc3ccccc3)nc2)[C@@H](O)[C@H]1O,-2,·,·,·,·,·,·,·
Cc1cccc(CC(Cc2nc3ccccc3[nH]2)c2nc3ccccc3[nH]2)c1 (stereo not drawn),8.4*,-4,-77,-4,2,21*,10,9
COc1ccc2[nH]cc(C(=O)CN3CCN(C(=O)c4ccco4)CC3)c2c1,6.4*,8,47,3,-3,4,-5,-4
O=C(CSc1nc2ccc(Cl)cc2[nH]1)NCCc1ccc(Cl)cc1,63*,-3,62,2,-1,72*,5,41*
COc1ccc(Cc2noc(=O)[nH]2)cc1,0,·,·,-1,·,·,·,·
CC1CCN(C(=O)COc2ccc(S(=O)(=O)N3CCOCC3)cc2)CC1,0,-1,·,-3,2,·,·,·
COc1ccc(CCn2c(C)cc3c(c2=O)C(c2ccc4c(c2)OCO4)C(C#N)=C(N)O3)cc1OC (stereo not drawn),16*,-5,18,-4,0,4,5,7
O=C(NCc1nc2ccccc2[nH]1)C1=C[C@H](c2ccc(C(F)(F)F)cc2)C[C@H](OCCCCO)O1,31*,-2,·,11,3,69*,9,38*
Cc1nc(NCCC(C)C)c2nnn(Cc3ccccc3)c2n1,7.3*,-5,·,3,2,2,2,9
O=C(NCc1nc2ccccc2[nH]1)C1=C[C@@H](c2ccc(C(F)(F)F)cc2)C[C@@H](OCCCCO)O1,32*,-2,·,0,3,68*,9,35*
O=C(NNC(=O)c1cc(-c2ccncc2)nc2ccccc12)Nc1ccc(F)cc1,20*,-2,·,-1,0,39*,-2,19*
Cc1cc2c(c(=O)n1Cc1ccccn1)C(c1ccc3c(c1)OCO3)C(C#N)=C(N)O2 (stereo not drawn),14*,2,9,-1,-3,4,-10,3

# Screens deposited in PubChem by several laboratories.
